Results reported in ChEMBL document CHEMBL1127369, “Synthesis and structure-activity relationships of peptidyl alpha-keto heterocycles as novel inhibitors of prolyl endopeptidase” (J Med Chem, 1994).

Target: Prolyl endopeptidase (Sus scrofa, UniProt P23687)
Experiment: In vitro inhibitory activity against prolyl endopeptidase (PEP)
Method in brief: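 Pig kidney PEP, partially purified. Substrate Z-Gly-Pro-p-nitroanilide at 0.26 mM in dioxane with 0.2 M phosphate buffer. Inhibitor is added in DMSO over a range of concentrations, then enzyme (0.05 units/mL). Incubation 20 min at 37 °C, with p-nitroaniline read at 405 nm. IC50 (n = 3-6) is estimated from the inhibitor concentration vs activity curve.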

Sequence of Prolyl endopeptidase (P23687 whole entry): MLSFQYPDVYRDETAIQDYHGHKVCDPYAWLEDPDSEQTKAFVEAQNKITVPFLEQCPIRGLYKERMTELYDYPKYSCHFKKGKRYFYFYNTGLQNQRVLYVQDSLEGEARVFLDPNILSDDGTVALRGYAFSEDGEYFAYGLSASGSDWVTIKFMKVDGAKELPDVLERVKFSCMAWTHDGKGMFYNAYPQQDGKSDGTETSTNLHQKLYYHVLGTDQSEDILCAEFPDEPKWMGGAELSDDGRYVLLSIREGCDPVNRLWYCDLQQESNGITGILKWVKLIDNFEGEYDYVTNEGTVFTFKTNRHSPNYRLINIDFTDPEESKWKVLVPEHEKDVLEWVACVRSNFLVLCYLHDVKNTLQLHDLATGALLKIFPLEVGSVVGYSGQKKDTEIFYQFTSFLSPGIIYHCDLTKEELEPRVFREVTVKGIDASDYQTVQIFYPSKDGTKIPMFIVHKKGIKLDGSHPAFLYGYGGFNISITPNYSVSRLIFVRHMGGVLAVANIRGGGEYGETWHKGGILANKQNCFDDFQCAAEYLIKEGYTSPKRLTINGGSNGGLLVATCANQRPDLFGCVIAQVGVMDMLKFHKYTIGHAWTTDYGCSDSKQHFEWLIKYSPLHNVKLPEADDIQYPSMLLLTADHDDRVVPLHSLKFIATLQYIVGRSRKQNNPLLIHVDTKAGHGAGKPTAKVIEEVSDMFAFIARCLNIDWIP

## O=C(c1nc2ccccc2s1)[C@@H]1CCCN1C(=O)[C@@H]1CCCN1C(=O)CCCc1ccccc1
  IC50: 4 nM

## O=C(c1cncs1)[C@@H]1CCCN1C(=O)[C@@H]1CCCN1C(=O)CCCc1ccccc1
  IC50: 1090 nM

## O=C(c1ccc[nH]1)[C@@H]1CCCN1C(=O)[C@@H]1CCCN1C(=O)CCCc1ccccc1
  IC50: 21300 nM

## O=C(c1ncc[nH]1)[C@@H]1CCCN1C(=O)[C@@H]1CCCN1C(=O)CCCc1ccccc1
  IC50: 9 nM

## O=C(c1cccnc1)[C@@H]1CCCN1C(=O)[C@@H]1CCCN1C(=O)CCCc1ccccc1
  IC50: 2290 nM

## O=C(c1ccccn1)[C@@H]1CCCN1C(=O)[C@@H]1CCCN1C(=O)CCCc1ccccc1
  IC50: 6.9 nM

## O=C(c1cscn1)[C@@H]1CCCN1C(=O)[C@@H]1CCCN1C(=O)CCCc1ccccc1
  IC50: 6.2 nM

## O=C(c1nc2ccccc2s1)[C@@H]1CCCN1C(=O)[C@@H]1CCCN1C(=O)OCc1ccccc1
  IC50: 5 nM

## O=C([C@@H]1CCCN1C(=O)CCCc1ccccc1)N1CCCC1C(O)c1nccs1 (some centres not stated)
  IC50: 16100 nM

## O=C(c1nc2ccccc2o1)[C@@H]1CCCN1C(=O)[C@@H]1CCCN1C(=O)CCCc1ccccc1
  IC50: 5.6 nM

## O=C(c1cccs1)[C@@H]1CCCN1C(=O)[C@@H]1CCCN1C(=O)OCc1ccccc1
  IC50: 2020 nM

## O=C(C1=NCCS1)[C@@H]1CCCN1C(=O)[C@@H]1CCCN1C(=O)CCCc1ccccc1
  IC50: 3.8 nM

## O=C(c1nc2ncccc2o1)[C@@H]1CCCN1C(=O)[C@@H]1CCCN1C(=O)CCCc1ccccc1
  IC50: 5.5 nM

## O=C(c1cccs1)[C@@H]1CCCN1C(=O)[C@@H]1CCCN1C(=O)CCCc1ccccc1
  IC50: 1260 nM

## O=C(c1cncnc1)[C@@H]1CCCN1C(=O)[C@@H]1CCCN1C(=O)CCCc1ccccc1
  IC50: 61 nM

## CCOC(=O)C(=O)C1CCCN1C(=O)[C@@H]1CCCN1C(=O)CCCc1ccccc1 (some centres not stated)
  IC50: 10.3 nM

## O=C(c1nccs1)C1CCCN1C(=O)C1CCCN1C(=O)OCc1ccccc1 (configuration not stated)
  IC50: 8.5 nM
